This is a sample that favours compounds with a hit; in the whole collection about 2.5% have one here.
E coli Lon inh – E. coli protease La inhibition. purified E. coli Lon protease, fluorescence polarization. P0A9M0. hit rate 0.42% among 360,000. AID 602123. inhibition, % at 7.94 µM; in the data active = inhibition above about 13%, passing the limit was not always enough
GSTO1 inh – counter-screen for RBBP9 inhibitors: inhibitors of human GSTO1; recombinant GSTO1, activity-based probe fluorescence polarization; inhibition, % at 5.96 µM; hit rate 1.1% among 300,000; AID 1974;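 active = inhibition above the campaign mean inhibition plus 3 SD, cut at about 35% in these data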
PRMT1 FP inh – blocks human protein arginine methyltransferase 1; Q99873; recombinant PRMT1, activity-based probe fluorescence polarization; inhibition, % at 2.79 µM; hit rate 1.3% among 370,000; AID 652257;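 active = inhibition above about 21% made by adding two undisclosed values, limit read from the data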
Target sequence (Q99873 whole entry, looked up): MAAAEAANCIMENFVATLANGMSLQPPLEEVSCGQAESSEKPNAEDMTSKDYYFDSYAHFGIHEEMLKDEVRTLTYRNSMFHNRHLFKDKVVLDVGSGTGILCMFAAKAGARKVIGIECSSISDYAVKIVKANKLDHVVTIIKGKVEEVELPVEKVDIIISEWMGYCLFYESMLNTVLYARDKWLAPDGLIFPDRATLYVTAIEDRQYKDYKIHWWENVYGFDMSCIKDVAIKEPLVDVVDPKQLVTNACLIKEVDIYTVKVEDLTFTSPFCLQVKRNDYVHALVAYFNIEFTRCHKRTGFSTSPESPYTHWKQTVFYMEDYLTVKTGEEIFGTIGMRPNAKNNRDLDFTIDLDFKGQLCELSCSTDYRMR
TDP2 absorb – blocks human TDP2 phosphodiesterase activity; recombinant TDP2, T5PNP hydrolysis, p-nitrophenol absorbance 415 nm; AID 720702; hit rate 0.34% among 370,000; inhibition, % at 12.8 µM;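 active = inhibition above the mean of all tested compounds plus 3 SD, set per campaign, cut at about 25% in these data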
Target sequence (O95551 whole entry, looked up): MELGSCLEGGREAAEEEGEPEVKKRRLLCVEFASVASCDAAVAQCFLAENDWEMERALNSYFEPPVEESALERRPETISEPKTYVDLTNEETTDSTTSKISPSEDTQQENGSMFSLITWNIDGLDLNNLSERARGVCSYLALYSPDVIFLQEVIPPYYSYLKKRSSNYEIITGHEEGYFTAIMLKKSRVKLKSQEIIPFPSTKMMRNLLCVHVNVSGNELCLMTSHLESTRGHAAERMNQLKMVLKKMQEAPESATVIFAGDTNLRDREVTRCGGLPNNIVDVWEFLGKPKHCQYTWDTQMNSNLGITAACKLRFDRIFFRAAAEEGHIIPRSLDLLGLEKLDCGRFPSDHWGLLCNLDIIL
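Assay system: recombinant human TDP2 / Reagent: T5PNP substrate at 5 mM, a TopII-DNA adduct mimic / Measured by: epi absorbance from released p-nitrophenol / Evaluation: % inhibition relative to enzyme-containing and enzyme-free wells / Control set: enzyme-free and DMSO wells / Replicates: each compound tested once, singlicate / Schedule: enzyme reaction with compound for 2 h at 37 °C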
PAD4 FP inh – inhibitors of human PAD4; inhibition, % at 6.36 µM; recombinant PAD4, RCA probe fluorescence polarization; hit rate 0.41% among 330,000;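 active = percent inhibition above a cutoff equal to the mean of all tested compounds plus 3 SD, cut at about 15% in these data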
PRMT1 inh conf – confirmation of human PRMT1 inhibitors; recombinant His-PRMT1, activity-based probe fluorescence polarization; inhibition, % at 2.79 µM; hit rate 42% among 3,300; shares compounds with PRMT1 FP inh;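 active = mean inhibition across replicates above the hit cutoff derived for the earlier primary screen, cut at about 22% in these data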
Large screens that a line does not name were inactive (follow-up assays come after a bar, where shown).

Cc1cc(NC(=O)CSc2nc3[nH]c(=O)cc(O)c3s2)ccc1Br	none (no result: GSTO1 inh, PAD4 FP inh)
CC(=O)c1ccc(C(=O)Nc2nnc(-c3ccc(Cl)cc3)o2)cc1	none
Nc1nc(-c2ccccn2)nc(N)c1Cc1ccc(Cl)cc1Cl	none
COC(=O)CSc1[nH]c2ccc(Br)cc2c1[N+](=O)[O-]	none
O=S1(=O)CC(O)C(O)CS1 (centres undefined)	PRMT1 FP inh 81 (no result: GSTO1 inh, PAD4 FP inh) | PRMT1 inh conf 85
O=C1CCCc2c1sc1nc3n(c(=O)c21)CCCCC3	none
Cc1ccc2nc(C)cc(SCC(=O)N/N=C/c3ccco3)c2c1	PRMT1 FP inh 52.2 | PRMT1 inh conf inactive
O=C(OC12CCCN(C1)/C(=C/c1ccccc1)C2)c1ccccc1 (centres undefined)	none (no result: E coli Lon inh, GSTO1 inh, PAD4 FP inh)
CN1C(=O)CS(=O)c2ccc(C(=O)NC3CC3)cc21 (centres undefined)	PRMT1 FP inh 37.1 | PRMT1 inh conf inactive
COc1ccc(CC2CCN(c3ncnc4sccc34)CC2)cc1	none (no result: E coli Lon inh, GSTO1 inh, PAD4 FP inh)
Cc1ccc(-c2cc(-c3ccccc3)c(C#N)c(N)n2)o1	PRMT1 FP inh 30 | PRMT1 inh conf 66
COC(=O)C1=C(C)N(Cc2cccc(C(F)(F)F)c2)C(=NCC2CC2)NC1c1cccc(C(F)(F)F)c1 (centres undefined)	none (no result: E coli Lon inh, GSTO1 inh, PAD4 FP inh)
Cc1ccccc1NC(=O)CSC(N)=O	PRMT1 FP inh 75.3 | PRMT1 inh conf 89.6
CCOCCCNC(=O)c1cc2c(s1)-c1ccccc1SC2	PRMT1 FP inh 40.2 | PRMT1 inh conf inactive
O=C(O)c1ccc(NNC(=S)Nc2cc(C(F)(F)F)ccc2Cl)cc1	PRMT1 FP inh 27 | PRMT1 inh conf inactive
O=C1CC(N2CCCCCC2)C(=O)N1c1ccc(F)cc1 (centres undefined)	PRMT1 FP inh 41.3 | PRMT1 inh conf 29.1
S=C(Nc1cccc(Cl)c1)OCCN1CCCC12CCC(c1ccccc1)CC2 (centres undefined)	PRMT1 FP inh 44 (no result: E coli Lon inh, GSTO1 inh, PAD4 FP inh) | PRMT1 inh conf 58
C/C(=N\NC(=O)c1cccc(F)c1)c1ccc(NC(=O)Cc2ccccc2)cc1	none (no result: GSTO1 inh, PAD4 FP inh)
O=C(O)c1ccc(S(=O)(=O)c2ccc([N+](=O)[O-])cc2[N+](=O)[O-])cc1	PRMT1 FP inh 29.9 | PRMT1 inh conf 26.8
COc1ccc(N2C(=O)CC(NC3CCCCNC3=O)C2=O)cc1 (centres undefined)	PRMT1 FP inh 27.9 | PRMT1 inh conf inactive
S=C(Nc1ccccc1Cl)OCCN1CCCC12CCC(c1ccccc1)CC2 (centres undefined)	PRMT1 FP inh 57 (no result: E coli Lon inh, GSTO1 inh, PAD4 FP inh) | PRMT1 inh conf 41
COc1ccc(C(=O)Cn2c(NCCCO)nc3ccccc32)cc1OC	PRMT1 FP inh 48 | PRMT1 inh conf inactive
CCOC(=O)CSC1=NC(=O)/C(=C\c2ccc(OC(C)=O)cc2)S1	none
COc1cc([C@@H]2[C@H]3CN(C)CC=C3C(C#N)=C(N)C2(C#N)C#N)cc2c1OCO2	none
CCC1CCc2sc(C(=O)Nc3cc(S(=O)(=O)N4CCOCC4)ccc3OC)cc2C1 (centres undefined)	none (no result: E coli Lon inh, GSTO1 inh, PAD4 FP inh)
[N-]=C=C1C(=S)NC(=O)[C@H]([n+]2ccccc2)[C@H]1c1ccc(Cl)cc1	PRMT1 FP inh 25.4 | PRMT1 inh conf 31.6
O=S(=O)(c1ccccc1)c1nc(-c2ccco2)oc1NCc1cccnc1	PRMT1 FP inh 32 | PRMT1 inh conf inactive
CCc1ccccc1N(C(=O)CNC(=O)c1ccco1)C(C(=O)NC1CCCC1)c1cccnc1 (centres undefined)	none
O=C(CC1C=CCC1)OCCN1CCN(C2CN(Cc3cn(Cc4ccccc4Cl)nn3)S(=O)(=O)C2)CC1 (centres undefined)	none (no result: E coli Lon inh, GSTO1 inh, PAD4 FP inh)
CCc1ccc(NC(=O)[C@H](C)NC(=O)C2CCN(C(=O)[C@@H](NC(=O)OC(C)(C)C)C(C)C)CC2)cc1	none
Cc1cc(NC(=O)CSc2sc3c(O)cc(=O)[nH]c3c2C#N)ccc1Br	PRMT1 FP inh 30 | PRMT1 inh conf inactive
COc1ccc(-n2c(SCC(=O)Nc3cc(C)c(NC(=O)c4ccccc4)cc3OC)nnc2-c2ccccc2F)cc1	none (no result: E coli Lon inh, GSTO1 inh, PAD4 FP inh)
Cc1ccc(C(=O)N(C)[C@H]2C[C@H]3c4[nH]c5c(-c6ccc7c(c6)OCO7)cccc5c4CCN3C[C@H]2[C@H](C)O)cc1	none (no result: E coli Lon inh, GSTO1 inh, PAD4 FP inh)
CCOC(=O)C1=C(C)N=c2s/c(=C\c3ccc(OCC(=O)O)cc3)c(=O)n2C1c1ccc(Cl)cc1 (centres undefined)	PRMT1 FP inh 30 (no result: GSTO1 inh, PAD4 FP inh) | PRMT1 inh conf inactive
CC1(c2ccccc2)NC(=O)N(CC(=O)Nc2ccc(N3CCOCC3)cc2)C1=O (centres undefined)	none (no result: GSTO1 inh)
O=[N+]([O-])c1cc2c(cc1/C=N/NS(=O)(=O)c1ccc(Br)cc1)OCO2	PRMT1 FP inh 34 | PRMT1 inh conf inactive
CCCCCn1c(=O)[nH]c2cc(C(=O)NCCCN(CC)CC)ccc2c1=O	none
Cc1ccc(C2c3sc(=O)[nH]c3SC3C4CC(C5C(=O)N(C(C)C(=O)O)C(=O)C45)C23)cc1 (centres undefined)	PRMT1 FP inh 59 | PRMT1 inh conf inactive
NC(=O)C1CCN(C(=S)c2ccc(-c3ccc(Br)cc3)o2)CC1	PRMT1 FP inh 46 | PRMT1 inh conf 60
O=c1c2cc(Cl)ccc2oc2nc3n(c(=O)c12)CCCS3	PRMT1 FP inh 63.3 | PRMT1 inh conf 52.1
CCN(CC)CCCN1C=C2C(=O)C(C)(OC(=O)CCC(=O)OC)C(=O)C(Br)=C2C=C1c1ccc(OC)cc1 (centres undefined)	none
Cc1n[nH]c(=S)n(NC(=O)/C=C/C(=O)Nn2c(=S)[nH]nc(C)c2=O)c1=O	PRMT1 FP inh 29 (no result: GSTO1 inh, PAD4 FP inh) | PRMT1 inh conf 30
COc1ccccc1NC(=O)O[C@@H]1CC[C@@]23CCCN2C(=O)CCC[C@H]3C1	none (no result: E coli Lon inh, GSTO1 inh, PAD4 FP inh)
Cc1cc(C)cc(C(=O)OCCN(C)C2CN(Cc3cn(Cc4ccccc4F)nn3)S(=O)(=O)C2)c1 (centres undefined)	none (no result: E coli Lon inh, GSTO1 inh, PAD4 FP inh)
NC(=O)c1c(N)sc2c1CCCC2	PRMT1 FP inh 41 | PRMT1 inh conf 29
Cc1ccc(S(=O)(=O)NC(=O)C2(C)CCN2C(=O)CCc2ccc(Cl)cc2Cl)nc1 (centres undefined)	none (no result: GSTO1 inh, PAD4 FP inh)
CCOC(=O)C1=C(C)N=c2s/c(=C/c3ccc(OCC(=O)O)cc3)c(=O)n2C1c1ccc(F)cc1 (centres undefined)	PRMT1 FP inh 37 | PRMT1 inh conf inactive
N#Cc1nc(N2CCCC2)nc(N2CCCC2)n1	none
C=CCn1cccc(/C=C/C(=O)c2ccc(C(C)(C)C)cc2)c1=S	PRMT1 FP inh 27 | PRMT1 inh conf inactive
COC(=O)[C@]12C[C@H](CC(=O)NCC34CC5CC(CC(C5)C3)C4)C(=O)N(CCC3=CCCCC3)C1=C[C@H](C1CCCC1)O[C@@H]2C	none (no result: E coli Lon inh, GSTO1 inh, PAD4 FP inh)
Cc1cccc(S(=O)(=O)NC(=O)C2(C)CCN2C(=O)Cc2ccc(C(C)(C)C)cc2)c1 (centres undefined)	none (no result: GSTO1 inh, PAD4 FP inh)
COC(=O)[C@]12C[C@H](CC(=O)NCCC(C)C)C(=O)N(CCC3=CCCCC3)C1=C[C@H](C(C)C)O[C@@H]2C1CC1	none (no result: E coli Lon inh, GSTO1 inh, PAD4 FP inh)
CCOC(=O)C1=C(C)N=c2s/c(=C/c3ccc(OCC(=O)O)c(OC)c3)c(=O)n2C1c1ccc(Cl)cc1 (centres undefined)	PRMT1 FP inh 34 | PRMT1 inh conf 22
Cc1cc(C2=NNC(=NC3CC3)SC2)c(C)n1-c1ccccc1F	PRMT1 FP inh 36 | PRMT1 inh conf inactive
COc1ccc2[nH]c3c(c2c1)CCN[C@]31C(=O)N(Cc2cn(Cc3ccccc3)nn2)c2ccc(F)cc21	none (no result: E coli Lon inh, GSTO1 inh, PAD4 FP inh)
Cc1cc(-n2c(C)cc(C(=O)CSc3ccccn3)c2C)no1	PRMT1 FP inh 26 (no result: GSTO1 inh) | PRMT1 inh conf inactive
O=c1c2cc3cc(Cl)ccc3nc2ncn1CCc1c[nH]c2ccccc12	none (no result: E coli Lon inh, GSTO1 inh, PAD4 FP inh)
